From ChEMBL document CHEMBL4311980, “Discovery of 2-isoxazol-3-yl-acetamide analogues as heat shock protein 90 (HSP90) inhibitors with significant anti-HIV activity” (Eur J Med Chem, 2019)
The source made the active and inactive calls. No cut-off for these calls is given here.

Assays:
[1] = Cytotoxicity against human TZM-bl cells assessed as maximum non-cytotoxic concentration after 48 hrs by MTT assay; type: cell-based; details: read-out: MNCC
Outline: (§1)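 Cells were seeded at 25,000/well in complete medium with compound at different concentrations, with untreated and DMSO controls, and incubated 48 h. MTT (5 mg/mL stock) was added for 4 h at 37 °C in the dark. Formazan was dissolved in isopropanol and A570 read. CC50 and highest non-cytotoxic concentration were derived from this assay.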

[2] = tested on: Human immunodeficiency virus 1; test: Antiviral activity against HIV-1 NL4-3 infected in human TZM-bl cells assessed as reduction in viral replication at 1000 nM measured at 48 hrs post-infection by steady-glo reporter gene assay relative to control; type: functional; details: Human immunodeficiency virus 1, NL4-3, TZM-bl
Outline: (§2)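 TZM-bl cells (0.15×10^6/well) were infected with 0.5 MOI HIV-1 NL4-3 12 h after seeding and treated at the highest non-cytotoxic concentration, which was set by MTT assay. At 48 h post-infection, cells were lysed and mixed 1:1 with Steady-Glo substrate, and luminescence was read.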

[3] = Cytotoxicity against human CEM-GFP cells assessed as reduction in cell viability after 48 hrs by MTT assay; type: cell-based; outline: as §1
[4] = tested on: Human immunodeficiency virus 1; test: Antiviral activity against HIV-1 NL4-3 infected in human CEM-GFP cells assessed as suppression of viral replication by measuring reduction in p24 level measured at 72 hrs post-infection by ELISA; type: functional, organism-based; details: Human immunodeficiency virus 1, NL4-3, CEM-GFP
Outline: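 Cells were incubated with 0.5 MOI virus in the presence of polybrene at 37 °C for 4 h with intermittent mixing, then washed and plated in complete RPMI-1640. Compound added at different concentrations, with untreated and DMSO controls. PBMC were PHA-activated. Supernatant p24 measured by capture ELISA (A450) at 72 h. % inhibition calculated relative to untreated cells.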

[5] = Therapeutic index, ratio of CC50 for human CEM-GFP cells to IC50 for antiviral activity against HIV-1 NL4-3 infected in human CEM-GFP cells; type: toxicity, cell-based; details: read-out: Ratio CC50/IC50
Outline: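 IC50 was determined from p24 ELISA 72 h after 0.5 MOI HIV-1 NL4-3 infection with compound at different concentrations. Therapeutic index = CC50/IC50.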

[6] = tested on: Human immunodeficiency virus 1; test: Antiviral activity against HIV1 NL4-3 infected in human TZM-bl cells assessed as reduction in viral replication at 100 nM measured at 48 hrs post-infection by steady-glo reporter gene assay relative to control; type: functional; details: Human immunodeficiency virus 1, NL4-3, TZM-bl; outline: as §2
[7] = tested on: Human immunodeficiency virus 1; test: Antiviral activity against HIV1 NL4-3 infected in human TZM-bl cells assessed as reduction in viral replication at 500 nM measured at 48 hrs post-infection by steady-glo reporter gene assay relative to control; type: functional; details: Human immunodeficiency virus 1, NL4-3, TZM-bl; outline: as §2
[8] = target: Human immunodeficiency virus type 1 reverse transcriptase (Human immunodeficiency virus 1) (UniProt Q72547); details: 500 nM

## COc1ccc(-c2cc(CC(=O)Nc3cccc(C)c3)no2)cc1
[1]
  MNTC at 48 h: 1000 nM
[2]
  inhibition at 1 µM: 95.5%
[3]
  CC50 at 48 h: 15.7 µM
[4]
  IC50: 0.284 µM
[5]
  selectivity ratio: 55.1

## Cc1ccc(NC(=O)Cc2cc(-c3ccccc3)on2)cc1
[1]
  MNTC at 48 h: 1000 nM
[2]
  inhibition at 1 µM: 98.4%
[3]
  CC50 at 48 h: 44 µM
[4]
  IC50: 0.0868 µM
[5]
  selectivity ratio: 507

## O=C(Cc1cc(-c2ccccc2)on1)Nc1ccc(Cl)cc1
[1]
  MNTC at 48 h: 100 nM
[6]
  inhibition at 0.1 µM: 49%

## O=C(Cc1cc(-c2ccccc2)on1)Nc1ccc(F)cc1
[1]
  MNTC at 48 h: 500 nM
[7]
  inhibition at 0.5 µM: 85.4%
[3]
  CC50 at 48 h: 11.8 µM
[4]
  IC50: 0.0871 µM
[5]
  selectivity ratio: 136

## O=C(Cc1cc(-c2ccccc2)on1)Nc1ccccc1O
[1]
  MNTC at 48 h: 1000 nM
[2]
  inhibition at 1 µM: 94.8%
[3]
  CC50 at 48 h: 42.9 µM
[4]
  IC50: 0.253 µM
[5]
  selectivity ratio: 170

## COC(=O)c1ccc(NC(=O)Cc2cc(-c3ccccc3)on2)cc1
[1]
  MNTC at 48 h: 100 nM
[6]
  inhibition at 0.1 µM: 27.7%

## Cc1ccccc1NC(=O)Cc1cc(-c2ccccc2)on1
[1]
  MNTC at 48 h: 1000 nM
[2]
  inhibition at 1 µM: 23.5%

## Cc1ccnc2c1NC(=O)c1cccnc1N2C1CC1
[8]
  inhibition: Active

## COc1ccc(NC(=O)Cc2cc(-c3ccccc3)on2)cc1
[1]
  MNTC at 48 h: 1000 nM
[2]
  inhibition at 1 µM: 59.6%
